Holding throughout (type): functional, cell-based
Assay [1] has as its system T-cell. Nature of the assay: Induction of IL4 production in C57BL/6 mouse natural killer T cells after 48 hrs by cytometric bead array. The procedure, abridged: (§1)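 Spleen cells (approx. 4 × 10⁵) from female C57BL/6 mice aged 6–8 weeks were cultured 48 h at 37 °C in humidified 5% CO₂. Medium was RPMI 1640 with 10% heat-inactivated FCS, 2 mM L-glutamine, penicillin/streptomycin and 10 mM Hepes, plus glycolipid at 2, 20 or 200 ng/mL. Supernatant IFN-γ, IL-4 and IL-13 were read by cytometric bead array with PE detection, interpolated from standard curves. Values are means of three wells.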

The test system of assay [2] is T-cell. Kind of assay: Induction of IL13 production in C57BL/6 mouse natural killer T cells after 48 hrs by cytometric bead array. A digest of the protocol:
as §1

The test system of assay [3] is T-cell. Kind of assay: Induction of IFN-gamma production in C57BL/6 mouse natural killer T cells upto 200 ng/ml after 48 hrs by cytometric bead array relative to KRN7000. A digest of the protocol:
as §1

Assay [4] relates to T-cell. Kind of assay: Induction of IFN-gamma production in C57BL/6 mouse natural killer T cells after 48 hrs by cytometric bead array. The procedure, abridged: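 Spleen cells (about 4 × 10⁵) from female C57BL/6 mice aged 6–8 weeks, in RPMI 1640 with 10% heat-inactivated FCS, glutamine, antibiotics and Hepes, at 37 °C in 5% CO₂. Cells were stimulated with glycolipid at 2, 20 or 200 ng/mL for 48 h. Supernatant IFN-γ was measured by cytometric bead array on FACS against a kit standard curve. Mean of three wells.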

For assay [5], the system named is T-cell. Nature of the assay: Induction of IL4 production in C57BL/6 mouse natural killer T cells at 2 ng/ml after 48 hrs by cytometric bead array. A digest of the protocol: as §1
Assay [6] deals with T-cell. Kind of assay: Induction of IL13 production in C57BL/6 mouse natural killer T cells at 2 ng/ml after 48 hrs by cytometric bead array. The procedure, abridged:
as §1

Structures are written as SMILES. Active and inactive are the calls of the source. The rule behind the calls is not given here.

Take `CCCCCCCCCCCCCC[C@@H](O)[C@@H](O)[C@H](CO[C@H]1O[C@H](CO)[C@H](O)[C@H](O)[C@H]1O)NS(=O)(=O)c1ccc(C)cc1`: the outcome with T-cell [1] and in the assay on T-cell [2] was Active. The outcome in the assay on T-cell [3] was inactive.
As to `CCCCCCCCCCCCCCCCCCCCCCCCCC(=O)N[C@@H](CO[C@H]1O[C@H](CO)[C@H](O)[C@H](O)[C@H]1O)[C@H](O)[C@H](O)CCCCCCCCCCCCCC`, the result with T-cell [1] and with T-cell [2] was Active.
For the molecule `CCCCCCCCCCCCCC[C@@H](O)[C@@H](O)[C@H](CO[C@H]1O[C@H](CO)[C@H](O)[C@H](O)[C@H]1O)NS(=O)(=O)c1ccccc1C`, the result in the assay on T-cell [1] and in the assay with T-cell [2] was Active. Besides, in the assay on T-cell [3], the outcome was inactive.
For `CCCCCCCCCCCCCCCCCC(=O)N[C@@H](CO[C@H]1O[C@H](CO)[C@H](O)[C@H](O)[C@H]1O)[C@H](O)[C@H](O)CCCCCCCCCCCCCC`, the outcome with T-cell [4] was Active.
The same measure, in the same setting: the value for `CCCCCCCCCCCCCC[C@@H](O)[C@@H](O)[C@H](CO[C@H]1O[C@H](CO)[C@H](O)[C@H](O)[C@H]1O)NC(=O)c1ccc(C)cc1` was “inactive”.
Turning to `CCCCCCCCCCCCCCCCS(=O)(=O)N[C@@H](CO[C@H]1O[C@H](CO)[C@H](O)[C@H](O)[C@H]1O)[C@H](O)[C@H](O)CCCCCCCCCCCCCC`, in the assay with T-cell [3], the result was inactive.
Take `CCCCCCCCCCCCCC[C@@H](O)[C@@H](O)[C@H](CO[C@H]1O[C@H](CO)[C@H](O)[C@H](O)[C@H]1O)NS(=O)(=O)c1cccc2ccccc12`: the result with T-cell [1] and with T-cell [2] was Active. Moreover, the outcome with T-cell [3] was inactive.
As for `CCCCCCCCCCCCCC[C@@H](O)[C@@H](O)[C@H](CO[C@H]1O[C@H](CO)[C@H](O)[C@H](O)[C@H]1O)NS(=O)(=O)c1ccc(-c2ccccc2)cc1`, the outcome in the assay with T-cell [1] and in the assay on T-cell [2] was Active. In addition, in the assay with T-cell [3], the result was inactive.
As for `CCCCCCCCCCCCCC[C@@H](O)[C@@H](O)[C@H](CO[C@H]1O[C@H](CO)[C@H](O)[C@H](O)[C@H]1O)NS(=O)(=O)c1cccc(C)c1`, the result in the assay on T-cell [1] and in the assay with T-cell [2] was Active. In the assay on T-cell [3], the outcome was inactive.
`CCCCCCCCCCCCCC[C@@H](O)[C@@H](O)[C@H](CO[C@H]1O[C@H](CO)[C@H](O)[C@H](O)[C@H]1O)NS(=O)(=O)c1ccc(NC(C)=O)cc1`: the outcome with T-cell [1], with T-cell [2], with T-cell [5] and in the assay on T-cell [6] was Active. The outcome in the assay on T-cell [3] was inactive.
As for `CCCCCCCCCCCCCCCCCCCCCCCC(=O)N[C@@H](CO[C@H]1O[C@H](CO)[C@H](O)[C@H](O)[C@H]1O)[C@H](O)[C@H](O)CCCCC`, the outcome in the assay on T-cell [1] and in the assay with T-cell [2] was Active.
As for `CCCCCCCCCCCCCC[C@@H](O)[C@@H](O)[C@H](CC[C@H]1O[C@H](CO)[C@H](O)[C@H](O)[C@H]1O)NS(=O)(=O)c1ccc(C)cc1`, the outcome in the assay on T-cell [4], with T-cell [1] and in the assay with T-cell [2] was inactive.
As to `CCCCCCCCCCCCCC[C@@H](O)[C@@H](O)[C@H](CO[C@H]1O[C@H](CO)[C@H](O)[C@H](O)[C@H]1O)NS(=O)(=O)c1ccc(OC)cc1`, the outcome in the assay with T-cell [1] and with T-cell [2] was Active. Moreover, the outcome in the assay on T-cell [3] was inactive.
